ChEMBL document CHEMBL4311938, “Sirtuin inhibition and anti-cancer activities of ethyl 2-benzimidazole-5-carboxylate derivatives” (Medchemcomm, 2019)
Activity calls are given as the source filed them. The rule behind the calls is not given here.

Columns and labels:
[1] = system: H103; assay: Induction of apoptosis in human H103 cells assessed as late apoptotic cells after 24 hrs by AnnexinV-FLTC/propidium iodide staining based flow cytometry (reference value: 1.32 %); assay type: functional
[2] = target: T1, NAD-dependent protein deacetylase sirtuin-2 (Homo sapiens) (UniProt Q8IXJ6); assay: Inhibition of SIRT2 in human H103 cells assessed as increase in acetylated alpha tubulin level at 5.83 uM after 72 hrs by Western blot analysis; assay type: cell-based
T1 sequence (whole entry): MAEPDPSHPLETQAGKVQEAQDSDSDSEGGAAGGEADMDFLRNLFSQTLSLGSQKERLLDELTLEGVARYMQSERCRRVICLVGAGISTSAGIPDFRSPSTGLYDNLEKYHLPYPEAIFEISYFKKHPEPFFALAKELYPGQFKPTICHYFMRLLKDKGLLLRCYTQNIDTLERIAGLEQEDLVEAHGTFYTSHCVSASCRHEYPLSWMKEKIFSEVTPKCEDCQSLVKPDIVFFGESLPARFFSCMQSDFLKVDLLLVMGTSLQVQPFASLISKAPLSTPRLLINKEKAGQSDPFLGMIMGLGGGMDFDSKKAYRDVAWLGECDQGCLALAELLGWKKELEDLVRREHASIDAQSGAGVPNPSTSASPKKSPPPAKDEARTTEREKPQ
How it was run: (§1)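 H103 cells were seeded at 5 × 10^5 per well and treated either for 24 h or for 72 h. Lysates were run on SDS-PAGE and blotted to PVDF. Blocking in 5% skimmed milk with primary antibody was done overnight at 4 °C. HRP secondaries were anti-mouse 1:5000 and anti-rabbit 1:1000, 1 h at room temperature, with ECL detection. Acetylated protein was normalized to actin, then to total protein, then to untreated cells. Two independent experiments were run.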

[3] = system: H103; assay: Induction of apoptosis in human H103 cells assessed as viable cells after 24 hrs by AnnexinV-FLTC/propidium iodide staining based flow cytometry (reference value: 29.4 %); assay type: functional
[4] = target: T2, NAD-dependent protein deacetylase sirtuin-1 (Homo sapiens) (UniProt Q96EB6); assay: Inhibition of SIRT1 in human H103 cells assessed as increase in acetylated p53 level at 5.83 uM after 72 hrs by Western blot analysis; assay type: cell-based; how it was run: as §1
T2 sequence (whole entry): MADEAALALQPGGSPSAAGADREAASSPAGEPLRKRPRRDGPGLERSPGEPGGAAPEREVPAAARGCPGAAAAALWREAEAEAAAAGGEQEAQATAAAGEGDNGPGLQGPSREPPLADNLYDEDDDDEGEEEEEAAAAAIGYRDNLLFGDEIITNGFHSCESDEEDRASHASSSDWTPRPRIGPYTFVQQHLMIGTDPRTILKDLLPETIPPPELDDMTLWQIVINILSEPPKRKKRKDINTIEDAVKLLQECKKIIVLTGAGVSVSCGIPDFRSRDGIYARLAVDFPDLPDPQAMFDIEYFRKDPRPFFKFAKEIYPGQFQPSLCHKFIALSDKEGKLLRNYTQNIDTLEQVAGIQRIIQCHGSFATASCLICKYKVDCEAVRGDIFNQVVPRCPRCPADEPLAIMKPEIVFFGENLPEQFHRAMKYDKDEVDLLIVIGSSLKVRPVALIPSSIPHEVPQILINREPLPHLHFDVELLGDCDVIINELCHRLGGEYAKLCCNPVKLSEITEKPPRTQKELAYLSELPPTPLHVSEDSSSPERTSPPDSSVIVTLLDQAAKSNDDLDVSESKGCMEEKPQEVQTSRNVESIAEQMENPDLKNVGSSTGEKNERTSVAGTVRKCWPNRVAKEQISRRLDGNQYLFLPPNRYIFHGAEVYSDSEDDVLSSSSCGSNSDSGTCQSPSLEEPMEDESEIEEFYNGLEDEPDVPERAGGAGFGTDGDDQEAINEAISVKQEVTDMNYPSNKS

[5] = target: T3, NAD-dependent protein deacetylase sirtuin-3, mitochondrial (Homo sapiens) (UniProt Q9NTG7); assay: Inhibition of SIRT3 in human H103 cells assessed as growth inhibition after 72 hrs by MTT assay; assay type: cell-based
T3 sequence (whole entry): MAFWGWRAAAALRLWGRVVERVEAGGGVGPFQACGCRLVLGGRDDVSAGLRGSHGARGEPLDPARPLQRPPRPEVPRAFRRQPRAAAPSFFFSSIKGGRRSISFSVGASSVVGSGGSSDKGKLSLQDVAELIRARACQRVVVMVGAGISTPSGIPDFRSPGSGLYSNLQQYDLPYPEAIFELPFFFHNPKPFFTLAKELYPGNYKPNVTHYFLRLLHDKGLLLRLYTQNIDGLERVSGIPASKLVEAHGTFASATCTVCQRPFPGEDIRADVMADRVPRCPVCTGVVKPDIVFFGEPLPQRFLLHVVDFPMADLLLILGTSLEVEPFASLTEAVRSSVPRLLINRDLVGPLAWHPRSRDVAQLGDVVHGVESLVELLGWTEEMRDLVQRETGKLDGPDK
How it was run: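 H103 cells (ECACC) were seeded at 5 × 10^3 per well and treated for 72 h with final DMSO below 1%. Viability was read by MTT: 4 h at 37 °C in 5% CO2, formazan dissolved in DMSO, absorbance at 570 nm. Proliferation was expressed as the ratio of treated to control absorbance. Experiments were run in triplicate. GI50 was determined.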

[6] = target: T4, NAD-dependent protein deacetylase sirtuin-3, mitochondrial (Homo sapiens, UniProt Q9NTG7); assay: Inhibition of human recombinant SIRT3 using p53 (317 to 320 residues) conjugated to AMC as substrate incubated for 45 mins in presence of NAD+ by fluorescence assay
T4 sequence (Q9NTG7 whole entry): T3 sequence (whole entry)

[7] = system: H103; assay: Cell cycle arrest in human H103 cells assessed as accumulation at S phase after 24 hrs by RNase/7-AAD staining based flow cytometry analysis (reference value: 18 %); assay type: functional
How it was run: (§2)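 H103 oral squamous carcinoma cells (ECACC) were seeded at 5 × 10^5 per well, left to adhere overnight and then treated for 24 h. Cells were trypsinized, washed in PBS and fixed in ice-cold 70% ethanol for 30 min at 4 °C. They were stained with RNase plus 7-AAD in staining buffer, and DNA content was read by imaging flow cytometry at 488 nm. G1 = 2N, G2/M = 4N.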

[8] = target: T2, NAD-dependent protein deacetylase sirtuin-1 (Homo sapiens); assay: Inhibition of SIRT1 in human H103 cells assessed as increase in acetylated p53 level at 32 uM after 24 hrs by Western blot analysis; assay type: cell-based; how it was run: as §1
[9] = system: H103; assay: Induction of apoptosis in human H103 cells assessed as early apoptotic cells after 24 hrs by AnnexinV-FLTC/propidium iodide staining based flow cytometry (reference value: 0.01 %); assay type: functional
[10] = target: T5, NAD-dependent protein deacetylase sirtuin-2 (Homo sapiens, UniProt Q8IXJ6); assay: Inhibition of human recombinant SIRT2 using p53 (317 to 320 residues) conjugated to AMC as substrate incubated for 45 mins in presence of NAD+ by fluorescence assay
T5 sequence (Q8IXJ6 whole entry): T1 sequence (whole entry)

[11] = target: T6, NAD-dependent protein deacetylase sirtuin-1 (Homo sapiens, UniProt Q96EB6); assay: Inhibition of human recombinant SIRT1 using p53 (379 to 382 residues) conjugated to AMC as substrate incubated for 45 mins in presence of NAD+ by fluorescence assay
T6 sequence (Q96EB6 whole entry): T2 sequence (whole entry)

[12] = system: H103; assay: Cell cycle arrest in human H103 cells assessed as accumulation at G2/M phase after 24 hrs by RNase/7-AAD staining based flow cytometry analysis (reference value: 36.5 %); assay type: functional; how it was run: as §2
[13] = system: H103; assay: Induction of apoptosis in human H103 cells assessed as necrotic cells after 24 hrs by AnnexinV-FLTC/propidium iodide staining based flow cytometry (reference value: 7.49 %); assay type: functional
[14] = system: H103; assay: Cell cycle arrest in human H103 cells assessed as accumulation at G1 phase after 24 hrs by RNase/7-AAD staining based flow cytometry analysis (reference value: 38.8 %); assay type: functional; how it was run: as §2

SMILES | inhibition [2] | inhibition [4] | GI50 [5] | IC50 [6] | inhibition [8] | IC50 [10] | IC50 [11] | Activity [1] | Activity [3] | Activity [7] | Activity [9] | Activity [12] | Activity [13] | Activity [14]
CCOC(=O)c1ccc2[nH]c(-c3ccc(C(F)(F)F)cc3)nc2c1 |  |  |  | > 50 µM |  | > 50 µM | > 50 µM |  |  |  |  |  |  | 
CCOC(=O)c1ccc2[nH]c(-c3ccc(OC(F)(F)F)cc3)nc2c1 |  |  |  | > 50 µM |  | > 50 µM | > 50 µM |  |  |  |  |  |  | 

The next molecules have a lower IC50 [10] than those just listed; values first:

inhibition [2] | inhibition [4] | GI50 [5] | IC50 [6] | inhibition [8] | IC50 [10] | IC50 [11] | SMILES | Activity [1] | Activity [3] | Activity [7] | Activity [9] | Activity [12] | Activity [13] | Activity [14]
Active | inactive | 5.83 µM | 9.8 µM | inactive | 5.6 µM | 7.7 µM | CCOC(=O)c1ccc2[nH]c(-c3ccc4c(c3)OCO4)nc2c1 | 7.82% | 90.6% | 20.3% | 0.04% | 43.2% | 11.3% | 8.1%
 |  |  | > 50 µM |  | 45.8 µM | > 50 µM | CCOC(=O)c1ccc2[nH]c(-c3ccc(Br)cc3)nc2c1 |  |  |  |  |  |  | 
 |  |  |  |  | 30.5 µM | 33.6 µM | CCOC(=O)c1ccc2[nH]c(-c3ccc(Cl)cc3)nc2c1 |  |  |  |  |  |  | 
